Source: ChEMBL document CHEMBL1128448, “Synthesis and antifungal activity of new azole derivatives containing an N-acylmorpholine ring” (1995)
≈ marks a conversion by molar mass, not a printed value.

Legend:
[1] = system: Kluyveromyces marxianus; test: In vitro evaluation of minimum inhibitory concentration against Candida pseudotropicalis 13; type: functional; settings: Kluyveromyces marxianus; read-out: MIC
Summary of the method: (§1)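 Stocks are 800 μg/mL in 50% ethanol. Each plate gets 10 μL of inoculum at 10^5 cfu/mL. Incubation at 25 °C, 48 h for yeasts and 120 h for dermatophytes and molds. Organisms are ATCC strains or clinical isolates.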

[2] = system: Mus sp.; test: In vivo evaluation of % survival rate after peroral administration on 3rd day at dose 0.5 mg/kg; type: functional; settings: route oral
[3] = system: Candida albicans; test: In vitro evaluation of minimum inhibitory concentration against Candida albicans 76; type: functional; settings: Candida albicans; read-out: MIC; summary of the method: as §1
[4] = system: Candida parapsilosis; test: Evaluation of In vitro antifungal activity against Candida parapsilosis 2.07 by broth macro dilution method; type: functional; settings: Lodderomyces parapsilosis
Summary of the method: (§2)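 Yeast MIC and MFC by broth macrodilution per NCCLS M27-P in RPMI-1640 buffered with 0.165 M MOPS. Fluconazole in sterile water, other drugs in DMSO. C. parapsilosis ATCC 22019 is the reference strain in each run. MIC is the lowest concentration with turbidity ≤ the 80% inhibition standard. For MFC, 0.04 mL from clear tubes is plated on Sabouraud agar; MFC is the lowest concentration giving ≤1 colony.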

[5] = system: Mus sp.; test: In vivo evaluation of % survival rate after peroral administration on 5th day at dose 0.5 mg/kg; type: functional; settings: route oral
[6] = system: Candida parapsilosis; test: Evaluation of In vitro antifungal activity against Candida parapsilosis ATCC 22019 by broth macro dilution method; type: functional; settings: Lodderomyces parapsilosis; summary of the method: as §2
[7] = system: Candida parapsilosis; test: In vitro evaluation of minimum inhibitory concentration against Candida parapsilosis 61; type: functional; summary of the method: as §1
[8] = system: Rattus norvegicus; test: In vivo evaluation of antifungal activity against vaginal candidosis in rat at dose 0.1 mg/kg on 15th day; type: functional
Summary of the method: (§3)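 Groups of 10 female Wistar rats given estradiol 25 mg/kg sc on day -5, then vaginally inoculated with C. albicans on day 0. Infection is confirmed by culture of day-3 swabs. Compound is dosed orally once daily on days 3–5; controls get vehicle. Cure is scored by culture of vaginal swabs taken on days 10 and 15.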

[9] = system: Cryptococcus neoformans; test: Evaluation of In vitro antifungal activity against Cryptococcus neoformans 74 by broth macro dilution method; type: functional; summary of the method: as §2
[10] = system: Rattus norvegicus; test: In vivo evaluation of antifungal activity against vaginal candidosis in rat at dose 0.25 mg/kg on 10th day; type: functional
Summary of the method: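 Groups of 10 female Wistar rats given estradiol 25 mg/kg sc on day -5, infected intravaginally with C. albicans by sterile swab on day 0; infection confirmed on day 3 by swab culture (TSB, then Sabouraud agar). Oral dosing once daily on days 3, 4, 5; vehicle controls. Vaginal swabs cultured on days 10 and 15; read-out % cured (culture-negative).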

[11] = system: Candida albicans; test: Evaluation of […] antifungal activity against Candida albicans 60 by broth macro dilution method; type: functional; summary of the method: as §2
[12] = system: Mus sp.; test: In vivo evaluation of % survival rate after peroral administration on 5th day at dose 1 mg/kg; type: functional; settings: Mus sp., po
[13] = system: Aspergillus niger; test: In vitro evaluation of minimum inhibitory concentration against Aspergillus niger 18; type: functional; settings: Aspergillus niger; read-out: MIC; summary of the method: as §1
[14] = system: Microsporum canis; test: In vitro evaluation of minimum inhibitory concentration against Microsporum canis 47; type: functional; summary of the method: as §1
[15] = system: Candida albicans; test: Evaluation of In vitro antifungal activity against Candida albicans 60 by broth macro dilution method
[16] = system: Rattus norvegicus; test: In vivo evaluation of antifungal activity against vaginal candidosis in rat at dose 0.1 mg/kg on 10th day; type: functional; summary of the method: as §3
[17] = system: Nakaseomyces glabratus; test: In vitro evaluation of minimum inhibitory concentration against Torulopsis glabrata 78; type: functional; summary of the method: as §1
[18] = system: Candida albicans; test: Evaluation of In vitro antifungal activity against Candida albicans ATCC 10231 by broth macro dilution method; type: functional; summary of the method: as §2
[19] = system: Candida albicans; test: In vivo evaluation of minimum inhibitory concentration against Candida albicans 60; type: functional; settings: Candida albicans; read-out: MIC
Summary of the method: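 Broth macrodilution MIC following NCCLS M27-P, in RPMI-1640 buffered with 0.165 M MOPS. Fluconazole was dissolved in water and other drugs in DMSO. C. parapsilosis ATCC 22019 served as the reference strain in every run. MIC was the lowest concentration giving turbidity at or below the 80% inhibition standard.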

[20] = system: Mus sp.; test: In vivo evaluation of % survival rate after peroral administration on 9th day at dose 1 mg/kg; type: functional; settings: route oral, 1 mg/kg
[21] = system: Candida tropicalis; test: Evaluation of In vitro antifungal activity against Candida tropicalis 2.11 by broth macro dilution method; type: functional; summary of the method: as §2
[22] = system: Kluyveromyces marxianus; test: Evaluation of In vitro antifungal activity against yeasts by broth macro dilution method; type: functional; summary of the method: as §2
[23] = system: Candida albicans; test: Evaluation of In vitro antifungal activity against Candida albicans C52 by broth macro dilution method; type: functional; summary of the method: as §2
[24] = system: Mus musculus; test: In vivo evaluation of % survival rate after peroral administration on 7th day at dose 0.5 mg/kg; type: functional; settings: route oral
[25] = system: Mus sp.; test: In vivo evaluation of % survival rate after peroral administration on 9th day at dose 0.5 mg/kg; type: functional; settings: Mus sp., po
[26] = system: Kluyveromyces marxianus; test: Evaluation of In vitro antifungal activity against Candida pseudotropicalis ATCC 28838 by broth macro dilution method; type: functional; summary of the method: as §2
[27] = system: Meyerozyma guilliermondii; test: In vitro evaluation of minimum inhibitory concentration against Candida guilliermondii 26; type: functional; summary of the method: as §1
[28] = system: Candida albicans; test: Evaluation of In vitro antifungal activity against Candida albicans 31 by broth macro dilution method; type: functional; summary of the method: as §2
[29] = system: Mus sp.; test: In vivo evaluation of % survival rate after peroral administration on 3rd day at dose 1 mg/kg; type: functional; settings: Mus sp., po
[30] = system: Aspergillus fumigatus; test: In vitro evaluation of minimum inhibitory concentration against Aspergillus fumigatus 33; type: functional; summary of the method: as §1

Structure (SMILES): C[C@@H](NC(=O)c1ccc(C(F)(F)F)cc1)[C@](O)(Cn1cncn1)c1ccc(F)cc1F
- MIC [1]: 40 µg/mL (≈ 90.8 µM)
- survival at 0.5 mg/kg [2]: 100%
- MIC [3]: 80 µg/mL (≈ 182 µM)
- MFC [4]: 64 µg/mL (≈ 145 µM)
- MIC [4]: 0.063 µg/mL (≈ 0.143 µM)
- survival at 0.5 mg/kg [5]: 100%
- MFC [6]: 2 µg/mL (≈ 4.54 µM)
- MIC [6]: 0.125 µg/mL (≈ 0.284 µM)
- MIC [7]: 2.5 µg/mL (≈ 5.68 µM)
- Cure rate [8]: 20%
- MFC [9]: > 64 µg/mL
- MIC [9]: < 0.031 µg/mL
- Cure rate [10]: 100%
- MIC [11]: < 0.031 µg/mL
- survival at 1 mg/kg [12]: 100%
- MIC [13]: 40 µg/mL (≈ 90.8 µM)
- MIC [14]: 20 µg/mL (≈ 45.4 µM)
- MFC [15]: > 64 µg/mL
- Cure rate [16]: 0%
- MIC [17]: 20 µg/mL (≈ 45.4 µM)
- MFC [18]: > 64 µg/mL
- MIC [18]: 0.063 µg/mL (≈ 0.143 µM)
- MIC [19]: 0.15 µg/mL (≈ 0.341 µM)
- Survival [20]: 100%
- MFC [21]: 64 µg/mL (≈ 145 µM)
- MIC [21]: 0.25 µg/mL (≈ 0.568 µM)
- MIC [22]: < 0.031 µg/mL
- MFC [23]: > 64 µg/mL
- MIC [23]: < 0.031 µg/mL
- survival at 0.5 mg/kg [24]: 95%
- survival at 0.5 mg/kg [25]: 70%
- MFC [26]: 2 µg/mL (≈ 4.54 µM)
- MIC [27]: 0.63 µg/mL (≈ 1.43 µM)
- MFC [28]: > 64 µg/mL
- MIC [28]: < 0.031 µg/mL
- survival at 1 mg/kg [29]: 100%
- MIC [30]: 20 µg/mL (≈ 45.4 µM)
